Reference: paper PMC6543826 (Bioorganic chemistry, 2018)
“And” between values parts separate entries of the source, which are not always exact repeats. Equal values may be shown once. Read-outs that look alike come from different tables or passages of the source.

Columns and labels:
RPMI-8226 = assay: cells; format: cell-based; details: RPMI-8226, 10^−5 M, 48 h
SR = assay: cells; format: cell-based; details: 10^−5 M, 48 h
A549/ATCC = assay: cells; format: cell-based; details: A549/ATCC, 10^−5 M, 48 h
HOP-92 = assay: cells; format: cell-based; details: HOP-92, 10^−5 M, 48 h
NCI-H226 = assay: cells; format: cell-based; details: NCI-H226, 10^−5 M, 48 h
SF-295 = assay: cells; format: cell-based; details: SF-295, 10^−5 M, 48 h
SF-539 = assay: cells; format: cell-based; details: SF-539, 10^−5 M, 48 h
U251 = assay: cells; format: cell-based; details: U251, 10^−5 M, 48 h
SK-MEL-2 = assay: cells; format: cell-based; details: SK-MEL-2, 10^−5 M, 48 h
SK-MEL-28 = assay: cells; format: cell-based; details: SK-MEL-28, 10^−5 M, 48 h
UACC-62 = assay: cells; format: cell-based; details: UACC-62, 10^−5 M, 48 h
OVCAR-5 = assay: cells; format: cell-based; details: OVCAR-5, 10^−5 M, 48 h
OVCAR-8 = assay: cells; format: cell-based; details: OVCAR-8, 10^−5 M, 48 h
MCF7 = assay: cells; format: cell-based; details: MCF7, 10^−5 M, 48 h
ERK1 = ERK1 (Homo sapiens, UniProt P27361); assay: in vitro radioactive kinase assay, Ets-1 phosphorylation by ERK1; format: biochemical
Method in brief: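 Radiometric assay at 28–30 °C in 25 mM HEPES pH 7.5, 50 mM KCl, 0.1 mM EDTA/EGTA, 2 mM DTT, 11 mM MgCl2, 10 μg mL−1 BSA and 5% DMSO (final). 2 nM activated ERK1 was used with 10 μM His-Ets-1 (1–138). Reactions were started with [γ-32P]ATP (10 or 100 μM). IC50 came from fitting rate versus inhibitor concentration to a hyperbolic decay equation.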

ERK2 = ERK2 (Rattus norvegicus, UniProt P63086); assay: in vitro radioactive kinase assay, Ets-1 phosphorylation by ERK2; format: biochemical; details: for effect of excess Ets-1 (100 μM) on inhibition of ERK2: 5 μM inhibitor, 100 μM vs 10 μM Ets-1, 100 μM ATP
Method in brief: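 Activated rat ERK2 (2 nM) was tested with His-Ets-1 (1–138) at 28–30 °C in HEPES pH 7.5 buffer with 11 mM MgCl2, BSA and 5% DMSO. Reactions were started with [γ-32P]ATP (10 or 100 μM).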

[1] = tested on: NCI-60 panel of tumor cell lines; details: for Average G%: average over tested NCI-60 cell lines, 10^−5 M (10 μM), 48 h; for NCI Cytotoxicity Screening Average G%: Table 4, 10 μM one-dose screen
EKVX = assay: NCI-60 SRB screen, Non-small cell lung cancer; format: cell-based, human; details: 10^−5 M, 48 h
A498 = assay: NCI-60 SRB screen, Renal cancer; format: cell-based, human; details: A498, 10^−5 M, 48 h
[2] = tested on: BRAF-mutant A375 melanoma cells; assay: A375 cell viability, MTS assay; format: cell-based; details: Homo sapiens, A-375, 72 h, read-out: A375 Cell Viability IC50
Method in brief: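 A375 cells were kept in RPMI with 10% heat-inactivated FBS, Glutamax and penicillin/streptomycin at 37 °C in 5% CO2. 2000 cells per well were treated with a range of test compound doses for 72 h. Viability was read by MTS assay. Run in triplicate.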

A375 cells [3] = assay: anchorage dependent colony formation assay; format: cell-based, human; details: A375, 10–14 days
Method in brief: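 1000 A375 cells per 60 mm plate adhered for 24 h, then were treated with various test compound doses for 10–14 days. Plates were PBS-washed and fixed in 4% paraformaldehyde (15 min, room temperature). They were stained with 0.2% crystal violet in 20% methanol for 10 min, water-washed and imaged under microscope.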

A375 cells [4] = assay: IncuCyte real time proliferation assay; format: cell-based, human; details: imaged every 1 h for 90 h
Method in brief: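 Real-time growth: 2000 A375 cells per well adhered for 24 h, then were treated with a range of test compound doses. Phase images were taken on IncuCyte ZOOM (10× objective) every 1 h for 90 h in total. Growth confluence was estimated from the images and plotted.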

[5] = tested on: caspase 3/7 in A375 cells; assay: IncuCyte Caspase 3/7 apoptosis assay; format: cell-based, human; details: doses of 3.7 and 33.3 μM, after 48 and 72 h
Method in brief: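 2000 A375 cells per well adhered for 24 h, then received test compound doses plus a constant concentration of IncuCyte Caspase-3/7 reagent. Cells were imaged on IncuCyte ZOOM (10× objective) at set time points, and stained cells were counted. Apoptotic cell number was normalized to percentage area confluence at the final time point.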

[6] = tested on: cleaved PARP in A375 cells; assay: PARP cleavage western blot; format: cell-based, human; details: 12 h exposure
Method in brief: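 A375 cells (1,000,000 per well) were seeded 24 h, then exposed to several test compound doses for 12 h before lysis in buffer with protease/phosphatase inhibitors. Protein was measured by Bradford. 60 μg lysate was run on 10% SDS-PAGE and blotted to PVDF. Blots were probed for PARP and cleaved PARP, with vinculin as loading control. Done twice.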

[7] = ERK1 IC50, 100 μM ATP, 10 μM Ets-1
[8] = ERK2 IC50, 100 μM ATP, 10 μM Ets-1
[9] = ERK2 IC50 at 100 μM ATP /10mM Ets-1, Table 4, 100 μM ATP /10mM Ets-1

Chain of ERK2 (P63086 whole entry): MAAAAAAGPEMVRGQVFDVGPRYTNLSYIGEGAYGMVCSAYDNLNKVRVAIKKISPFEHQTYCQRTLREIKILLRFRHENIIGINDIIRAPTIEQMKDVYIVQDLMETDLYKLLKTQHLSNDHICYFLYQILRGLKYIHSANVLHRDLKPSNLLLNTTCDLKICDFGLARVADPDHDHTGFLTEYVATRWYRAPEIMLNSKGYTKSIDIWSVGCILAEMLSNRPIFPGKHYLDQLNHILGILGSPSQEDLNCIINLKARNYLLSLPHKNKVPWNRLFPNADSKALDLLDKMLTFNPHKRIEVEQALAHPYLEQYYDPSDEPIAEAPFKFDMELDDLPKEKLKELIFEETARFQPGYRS
Chain of ERK1 (P27361 whole entry, species assumed): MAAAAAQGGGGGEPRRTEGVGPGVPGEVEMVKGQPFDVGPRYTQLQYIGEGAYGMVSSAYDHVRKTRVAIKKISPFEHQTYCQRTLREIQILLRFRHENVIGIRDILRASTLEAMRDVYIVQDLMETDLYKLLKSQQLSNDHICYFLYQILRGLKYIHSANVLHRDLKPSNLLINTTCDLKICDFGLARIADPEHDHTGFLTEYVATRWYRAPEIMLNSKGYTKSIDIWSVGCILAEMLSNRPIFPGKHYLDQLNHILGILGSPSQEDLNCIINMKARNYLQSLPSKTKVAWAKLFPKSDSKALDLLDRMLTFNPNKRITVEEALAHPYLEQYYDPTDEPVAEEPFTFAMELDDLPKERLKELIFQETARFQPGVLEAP

Row | Compound | Growth percent (G%) (RPMI-8226) [%] | Growth percent (G%) (SR) [%] | Growth percent (G%) (A549/ATCC) [%] | Growth percent (G%) (HOP-92) [%] | Growth percent (G%) (NCI-H226) [%] | Growth percent (G%) (SF-295) [%] | Growth percent (G%) (SF-539) [%] | Growth percent (G%) (U251) [%] | Growth percent (G%) (SK-MEL-2) [%] | Growth percent (G%) (SK-MEL-28) [%] | Growth percent (G%) (UACC-62) [%] | Growth percent (G%) (OVCAR-5) [%] | Growth percent (G%) (OVCAR-8) [%] | Growth percent (G%) (MCF7) [%] | Average G% [1] | IC50 (ERK1; [7]) [µM] | effect of excess Ets-1 (100 μM) on inhibition of ERK2 (ERK2) | IC50 (ERK2; [8]) | IC50 (ERK2; [9]) [µM] | NCI Cytotoxicity Screening Average G% [1] [%] | other results
1 | Cn1c(=O)c2c(=O)c3c4c(oc3oc2c2ccccc21)C(=O)c1ccccc1C4=O [5a, 5-Methyl-5H-naphthalen[2″,3″:4′,5′]furo[3′,2′:4′,5,6]pyrano [3,2-c]quinoline-6,7,8,13-tetraone] | 100.23 | 92.01 | 85.17 | 99.17 | 88.55 | 101.32 | 93.83 | 104.35 | 86.85 | 107.21 | 93.45 | 102.02 | 100.1 | 76.73 | 95.45% |  |  |  |  |  | IC50 (ERK1; read-out: ERK1 IC50, 100 μM ATP, 10 μM Ets-1): 95 ± 10.9 µM; IC50 (ERK1; read-out: IC50 towards inhibiting ERK, ERK isoform not given): ≥ 100 µM; IC50 (ERK2; read-out: ERK2 IC50, 100 μM ATP, 10 μM Ets-1): 108 ± 12.2 µM; IC50 (ERK2; read-out: ERK2 IC50 at 100 μM ATP /10mM Ets-1, Table 4, 100 μM ATP /10mM Ets-1): > 100 µM
2 | O=C1c2ccccc2C(=O)c2c1oc1c2c(=O)[nH]c2ccccc21 [3a, Naphtho[2′,3′:4,5]furo[3,2-c]quinoline-6,7,12(5H)-trione] | 62.72 | 43.80 | 97.18 | 71.42 | 78.47 | 92.71 | 90.30 | 79.04 | 76.92 | 112.03 | 88.73 | 102.37 | 35.61 | 48.82 | 68% and 68.19% | 9.12 ± 1.1 | did not rescue | 10.2 ± 1.2 µM | 10.2 ± 1.2 | 68 | Growth percent (G%) (EKVX): 27.35%; Growth percent (G%) (A498): 103.58%; IC50 (ERK1; IC50 towards inhibiting ERK, ERK isoform not given): ~9 µM
3 | O=C1C(Cl)=C(c2c(O)c3c(=O)n(-c4ccccc4)c4ccccc4c3oc2=O)C(=O)c2ccccc21 [compound 6, 3-(3-Chloro-1,4-dioxo-1,4-dihydronaphthalen-2-yl)-4-hydroxy-6-phenyl-2H-pyrano[3,2-c]quinoline-2,5(6H)-dione] | 19.65 | 11.44 | 37.73 | 80.01 | 86.30 | 18.38 | −5.45 | 21.15 | 23.06 | 39.37 | 13.17 | 88.70 | 48.24 | 51.60 | 35.49% | 0.19 ± 0.01 | did not rescue | ~0.16 µM and 0.16 µM | 0.16 ± 0.02 | 35 | IC50 (ERK2; ERK2 IC50, 10 μM ATP): 0.09 µM and 0.086 µM; IC50 [2]: 0.13 ± 0.03 µM; concentration at which inhibition of colony forming ability starts (A375 cells [3]): 2.5 µM; A375 real time proliferation (growth confluence), in words (A375 cells [4]): dose-dependent inhibition; caspase 3/7 activity in A375 [5]: activation of caspase 3/7; level of cleaved PARP in A375 [6]: elevated level
